Source: ChEMBL document CHEMBL5329156, “Discovery and development of novel substituted monohydrazides as potent antifungal agents” (RSC Med Chem, 2023)
Converted amounts (≈) assume the structure as drawn. Blank lines part the entries; values can stand above or below the molecule they belong to.

Legend:
J774.A1 = assay: Cytotoxicity against J774A.1 cells assessed as reduction in cell viability at 31.3 microg/ml; type: toxicity, cell-based; details: mouse, dose 31.3 µg/ml
In short: (§1)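 Cells in DMEM with 10% FBS and 1% Pen/Strep, seeded at 10,000 cells/well and held overnight at 37 °C, 5% CO2. Compounds added at final 31.3-0.12 µg/mL (0.05% DMSO vehicle) for 24 h. Resazurin then added for 6 h; fluorescence read at ex 560/em 590. Triton X-100 1% as positive control; values normalized to vehicle. Run in quadruplicate.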

HEK293 = assay: Cytotoxicity against human HEK-293 cells assessed as reduction in cell viability at 31.3 microg/ml; type: toxicity, cell-based; details: dose 31.3 µg/ml; in short: as §1
[Candida] auris [1] = Antifungal activity against Candida auris AR Bank # 383 assessed as fungal growth inhibition by double dilution method; type: functional; details: Candidozyma auris
In short: (§2)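 Broth microdilution after CLSI M27-A3/M38-A2 with minor changes. Single colony grown overnight in YPD at 35 °C, 200 rpm. Compound final range 0.06-31.3 µg/mL; incubated 48 h at 35 °C.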

Candida duobushaemulonii [2] = assay: Antifungal activity against Candida duobushaemulonii AR Bank # 391 assessed as fungal growth inhibition by double dilution method; type: functional; details: Candidozyma duobushaemuli; in short: as §2
[Candida] haemuloni [3] = Antifungal activity against Candida haemulonii AR Bank # 393 assessed as fungal growth inhibition by double dilution method; type: functional; details: Candidozyma haemuli; in short: as §2
[Candida] auris [4] = Antifungal activity against Candida auris AR Bank # 388 assessed as fungal growth inhibition by double dilution method; type: functional; details: Candidozyma auris; in short: as §2
Kodamaea ohmeri = assay: Antifungal activity against Kodamaea ohmeri AR Bank # 396 assessed as fungal growth inhibition by double dilution method; type: functional; in short: as §2
[Candida] auris [5] = Antifungal activity against Candida auris AR Bank # 387 assessed as fungal growth inhibition by double dilution method; type: functional; details: Candidozyma auris; in short: as §2
[Candida] auris [6] = Antifungal activity against Candida auris AR Bank # 389 assessed as fungal growth inhibition by double dilution method; type: functional; details: Candidozyma auris; in short: as §2
Saccharomyces cerevisiae [7] = assay: Antifungal activity against Saccharomyces cerevisiae AR Bank # 399 assessed as fungal growth inhibition by double dilution method; type: functional; in short: as §2
Saccharomyces cerevisiae [8] = assay: Antifungal activity against Saccharomyces cerevisiae AR Bank # 400 assessed as fungal growth inhibition by double dilution method; type: functional; in short: as §2
[Candida] auris [9] = Antifungal activity against Candida auris AR Bank # 382 assessed as fungal growth inhibition by double dilution method; type: functional; details: Candidozyma auris; in short: as §2
[Candida] auris [10] = Antifungal activity against Candida auris AR Bank # 384 assessed as fungal growth inhibition by double dilution method; type: functional; details: Candidozyma auris; in short: as §2
Candida duobushaemulonii [11] = assay: Antifungal activity against Candida duobushaemulonii AR Bank # 394 assessed as fungal growth inhibition by double dilution method; type: functional; details: Candidozyma duobushaemuli; in short: as §2
[Candida] auris [12] = Antifungal activity against Candida auris AR Bank # 390 assessed as fungal growth inhibition by double dilution method; type: functional; details: Candidozyma auris; in short: as §2
[Candida] auris [13] = Antifungal activity against Candida auris AR Bank # 385 assessed as fungal growth inhibition by double dilution method; type: functional; details: Candidozyma auris; in short: as §2
[Candida] auris [14] = Antifungal activity against Candida auris AR Bank # 386 assessed as fungal growth inhibition by double dilution method; type: functional; details: Candidozyma auris; in short: as §2
[Candida] haemuloni [15] = Antifungal activity against Candida haemulonii AR Bank # 395 assessed as fungal growth inhibition by double dilution method; type: functional; details: Candidozyma haemuli; in short: as §2
Clavispora lusitaniae = assay: Antifungal activity against Clavispora lusitaniae AR Bank # 398 assessed as fungal growth inhibition by double dilution method; type: functional; in short: as §2
Pichia kudriavzevii [16] = assay: Antifungal activity against Pichia kudriavzevii AR Bank # 397 assessed as fungal growth inhibition by double dilution method; type: functional; in short: as §2
Candida duobushaemulonii [17] = assay: Antifungal activity against Candida duobushaemulonii AR Bank # 392 assessed as fungal growth inhibition by double dilution method; type: functional; details: Candidozyma duobushaemuli; in short: as §2
[Candida] auris [18] = Antifungal activity against Candida auris AR Bank # 381 assessed as fungal growth inhibition by double dilution method; type: functional; details: Candidozyma auris; in short: as §2
Aspergillus fumigatus [19] = assay: Antifungal activity against Aspergillus fumigatus NRRL 6113 assessed as fungal growth inhibition by double dilution method; type: functional
Aspergillus nidulans = assay: Antifungal activity against Aspergillus nidulans ATCC 38163 assessed as fungal growth inhibition by double dilution method; type: functional
Cryptococcus neoformans = assay: Antifungal activity against Cryptococcus neoformans ATCC MYA-895 assessed as fungal growth inhibition by double dilution method; type: functional; in short: as §2
Candida albicans [20] = assay: Antifungal activity against itraconazole/fluconazole resistant Candida albicans ATCC 90819 assessed as fungal growth inhibition by double dilution method; type: functional
In short: (§3)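 Broth microdilution after CLSI M27-A3/M38-A2 with minor modifications. A single colony was grown overnight in YPD at 35 °C with shaking at 200 rpm. Cells were mixed 1:1 with compound (final 0.06-31.3 µg/mL, from DMSO stocks) and incubated 48 h at 35 °C.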

Aspergillus fumigatus [21] = assay: Antifungal activity against Aspergillus fumigatus NRRL 163 assessed as fungal growth inhibition by double dilution method; type: functional
Candida albicans [22] = assay: Antifungal activity against itraconazole/fluconazole resistant Candida albicans ATCC MYA-1237 assessed as fungal growth inhibition by double dilution method; type: functional; in short: as §3
Aspergillus flavus = assay: Antifungal activity against Aspergillus flavus ATCC MYA-3631 assessed as fungal growth inhibition by double dilution method; type: functional
Candida albicans [23] = assay: Antifungal activity against itraconazole/fluconazole susceptible Candida albicans ATCC MYA-2876 assessed as fungal growth inhibition by double dilution method; type: functional; in short: as §3
Aspergillus fumigatus [24] = assay: Antifungal activity against Aspergillus fumigatus NRRL 5109 assessed as fungal growth inhibition by double dilution method; type: functional
[Candida] auris [25] = Antifungal activity against Candida auris AR Bank # 0390 assessed as fungal growth inhibition by double dilution method; type: functional; details: Candidozyma auris; in short: as §2
Nakaseomyces glabratus [26] = assay: Antifungal activity against Candida glabrata ATCC 2001 assessed as fungal growth inhibition by double dilution method; type: functional; in short: as §2
Candida albicans [27] = assay: Antifungal activity against itraconazole/fluconazole resistant Candida albicans ATCC MYA-1003 assessed as fungal growth inhibition by double dilution method; type: functional; in short: as §3
[Candida] auris [28] = Antifungal activity against Candida auris AR Bank # 0384 assessed as fungal growth inhibition by double dilution method; type: functional; details: Candidozyma auris; in short: as §2
Pichia kudriavzevii [29] = assay: Antifungal activity against Pichia kudriavzevii ATCC 6258 assessed as fungal growth inhibition by double dilution method; type: functional; in short: as §2
Aspergillus terreus = assay: Antifungal activity against Aspergillus terreus ATCC MYA-3633 assessed as fungal growth inhibition by double dilution method; type: functional
Nakaseomyces glabratus [30] = assay: Antifungal activity against Candida glabrata ATCC 22019 assessed as fungal growth inhibition by double dilution method; type: functional; in short: as §2
Candida albicans [31] = assay: Antifungal activity against Candida albicans ATCC 10231 assessed as fungal growth inhibition by double dilution method; type: functional; in short: as §2
Candida albicans [32] = assay: Antifungal activity against Candida albicans ATCC 64124 assessed as fungal growth inhibition by double dilution method; type: functional; in short: as §3
Candida albicans [33] = assay: Antifungal activity against itraconazole/fluconazole susceptible Candida albicans ATCC MYA-2310 assessed as fungal growth inhibition by double dilution method; type: functional; in short: as §3

Compound: C[C@@H](c1ncncc1F)[C@](O)(Cn1cncn1)c1ccc(F)cc1F [VORICONAZOLE]
- Activity (J774.A1): Non-Toxic
- Activity (HEK293): Non-Toxic

- MIC ([Candida] auris [1]): 3.9 µg/mL (≈ 15.7 µM)
- MIC (Candida duobushaemulonii [2]): 1.95 µg/mL (≈ 7.84 µM)
- MIC ([Candida] haemuloni [3]): 1.95 µg/mL (≈ 7.84 µM)
- MIC ([Candida] auris [4]): 7.8 µg/mL (≈ 31.4 µM)
- MIC (Kodamaea ohmeri): 1.95 µg/mL (≈ 7.84 µM)
- MIC ([Candida] auris [5]): 15.6 µg/mL (≈ 62.7 µM)
- MIC ([Candida] auris [6]): 7.8 µg/mL (≈ 31.4 µM)
- MIC (Saccharomyces cerevisiae [7]): 3.9 µg/mL (≈ 15.7 µM)
- MIC (Saccharomyces cerevisiae [8]): 3.9 µg/mL (≈ 15.7 µM)
- MIC ([Candida] auris [9]): 15.6 µg/mL (≈ 62.7 µM)
- MIC ([Candida] auris [10]): 1.95 µg/mL (≈ 7.84 µM)
- MIC (Candida duobushaemulonii [11]): 1.95 µg/mL (≈ 7.84 µM)
- MIC ([Candida] auris [12]): 3.9 µg/mL (≈ 15.7 µM)
- MIC ([Candida] auris [13]): 31.3 µg/mL (≈ 126 µM)
- MIC ([Candida] auris [14]): 7.8 µg/mL (≈ 31.4 µM)
- MIC ([Candida] haemuloni [15]): 3.9 µg/mL (≈ 15.7 µM)
- MIC (Clavispora lusitaniae): 3.9 µg/mL (≈ 15.7 µM)
- MIC (Pichia kudriavzevii [16]): 3.9 µg/mL (≈ 15.7 µM)
- MIC (Candida duobushaemulonii [17]): 1.95 µg/mL (≈ 7.84 µM)
- MIC ([Candida] auris [18]): 7.8 µg/mL (≈ 31.4 µM)
Compound: O=C(NNc1ccc(Cl)cc1)c1cnccn1

Compound: COc1cccc(NNC(=O)c2ccc(F)cn2)c1
- MIC (Aspergillus fumigatus [19]): > 31.3 µg/mL
- MIC (Aspergillus nidulans): 1.95 µg/mL (≈ 7.46 µM)
- MIC (Cryptococcus neoformans): 0.24 µg/mL (≈ 0.919 µM)
- MIC (Candida albicans [20]): 3.9 µg/mL (≈ 14.9 µM)
- MIC (Aspergillus fumigatus [21]): > 31.3 µg/mL
- MIC (Candida albicans [22]): 1.95 µg/mL (≈ 7.46 µM)
- MIC (Aspergillus flavus): > 31.3 µg/mL
- MIC (Candida albicans [23]): 0.49 µg/mL (≈ 1.88 µM)
- MIC (Aspergillus fumigatus [24]): > 31.3 µg/mL
- MIC ([Candida] auris [25]): 0.98 µg/mL (≈ 3.75 µM)
- MIC (Nakaseomyces glabratus [26]): 15.6 µg/mL (≈ 59.7 µM)
- MIC (Candida albicans [27]): 0.98 µg/mL (≈ 3.75 µM)
- MIC ([Candida] auris [28]): 1.95 µg/mL (≈ 7.46 µM)
- MIC (Pichia kudriavzevii [29]): 0.24 µg/mL (≈ 0.919 µM)
- MIC (Aspergillus terreus): 3.9 µg/mL (≈ 14.9 µM)
- MIC (Nakaseomyces glabratus [30]): 3.9 µg/mL (≈ 14.9 µM)
- MIC (Candida albicans [31]): 0.24 µg/mL (≈ 0.919 µM)
- MIC (Candida albicans [32]): 0.98 µg/mL (≈ 3.75 µM)
- MIC (Candida albicans [33]): 1.95 µg/mL (≈ 7.46 µM)
